OX1R antag-1: antagonists of human orexin 1 receptor (OX1R); OX1R-expressing cells, FRET antagonist read-out; O43613; AID 485270; inhibition, % at 6.6 µM; actives 1.8% (n = 330,000); in the data active means inhibition mostly above about 38%, no sharp cut-off; inactive means mostly below about 40%;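 further: 0% = agonist challenge alone and 100% = reference antagonist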
Target sequence (O43613 whole entry, looked up): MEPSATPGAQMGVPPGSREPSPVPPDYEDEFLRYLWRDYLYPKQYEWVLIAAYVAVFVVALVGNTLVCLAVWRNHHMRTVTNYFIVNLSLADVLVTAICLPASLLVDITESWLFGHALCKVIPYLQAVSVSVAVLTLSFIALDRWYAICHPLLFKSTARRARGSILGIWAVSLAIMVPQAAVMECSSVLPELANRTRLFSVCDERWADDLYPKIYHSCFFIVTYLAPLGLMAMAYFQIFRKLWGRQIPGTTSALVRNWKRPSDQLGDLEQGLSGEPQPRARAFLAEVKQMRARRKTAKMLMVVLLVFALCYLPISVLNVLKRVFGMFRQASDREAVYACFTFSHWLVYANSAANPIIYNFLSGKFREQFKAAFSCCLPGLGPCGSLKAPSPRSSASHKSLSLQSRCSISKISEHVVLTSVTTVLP
GPR7 antag: human neuropeptides B/W receptor 1 antagonism; GPR7-expressing cells, fluorescence antagonist assay; inhibition, % at 4.4 µM; actives 1.1% (n = 290,000); in the data active means inhibition above about 16%, passing the limit was not always enough;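 further: cells stimulated with the agonist NPW; 0% = agonist with vehicle and 100% = vehicle without agonist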
Target sequence (P48145 whole entry, looked up): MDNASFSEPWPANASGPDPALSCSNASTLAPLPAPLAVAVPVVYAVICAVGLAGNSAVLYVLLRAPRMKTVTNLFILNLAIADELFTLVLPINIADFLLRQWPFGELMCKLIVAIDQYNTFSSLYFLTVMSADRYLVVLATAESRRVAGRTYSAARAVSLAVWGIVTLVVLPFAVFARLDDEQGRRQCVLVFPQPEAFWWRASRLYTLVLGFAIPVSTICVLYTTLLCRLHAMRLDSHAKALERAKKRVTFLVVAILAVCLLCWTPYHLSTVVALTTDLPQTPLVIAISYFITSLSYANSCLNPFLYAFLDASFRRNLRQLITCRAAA
TAAR1 antagonist: human TAAR1 antagonism. CHO RD-HGA16 TAAR1, Fluo-8 calcium fluorescence, antagonist. inhibition, % at 3 µM. actives 1.5% (n = 360,000). AID 624466;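 active means inhibition above a per-plate cutoff, the mean inhibition of test compounds on that plate plus 3 SD, cut at about 49% in these data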;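 further: 0% = DMSO plus EC80 beta-PEA response and 100% = DMSO alone without agonist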
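System: RD-HGA16 CHO cells with stable hTAAR1 and Gα16 | Probe or stimulus: EC80 β-phenethylamine stimulus | Dosing: 3 µM, single point | Times: Dye loading 75 min at 37 °C, then 30 min room temperature | Measured by: Fluo-8 calcium-sensitive fluorescence | Read-out basis: % inhibition of agonist calcium response | Replicates: n of 1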
CHO parental Ca: signal in parental CHO cells, OX1R antagonist counter-screen | AID 463079 | actives 0.63% (n = 330,000) | inhibition, % at 5.6 µM | parental CHO-K1, ATP-induced calcium, Fluo-8 fluorescence;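 active means inhibition above that plate's mean sample inhibition plus 3 SD, cut at about 26% in these data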;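 further: 0% = ATP-challenged DMSO wells and 100% = DMSO wells without ATP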
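test system = CHO parental line | reagent = ATP stimulus | measured by = intracellular calcium via Fluo-8 no-wash fluorescent dye | control set = ATP and no-ATP DMSO wells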
TAAR1 agonist: agonists of human TAAR1. Q96RJ0. CHO RD-HGA16 TAAR1, Fluo-8 calcium fluorescence; vehicle wells 0%, saturating PEA agonist 100%. activation, % at 3 µM. actives 0.99% (n = 360,000);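 active means activation above the mean activation of all test compounds in the run plus 3 SD, cut at about 38% in these data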
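Repeats: no replicates (n 1) | Material: CHO-derived RD-HGA16 cells with stable Gα16 and human TAAR1 | Technique: Kinetic Fluo-8 calcium fluorescence | Schedule: 17-24 h seeding, 75 min 37 °C dye, 30 min RT | Evaluation: % activation from peak over basal fluorescence ratio, DMSO-to-PEA scaled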
OX1R antag-2: antagonists of human orexin 1 receptor. O43613. CHO/OX1R cells, Fluo-8 calcium fluorescence, orexin A. inhibition, % at 5 µM. actives 0.43% (n = 330,000). AID 434989;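 active means inhibition above its plate's threshold, mean inhibition of all tested compounds on the plate plus 3 SD, cut at about 37% in these data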;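 further: 0% = orexin A challenge wells and 100% = SB-334867-A antagonist wells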
TAAR1 nonsel count: nonselective antagonism, TAAR1 counter-screen; shares compounds with TAAR1 antagonist; counterscreen cell line, calcium fluorescence, antagonist mode; inhibition, % at 3 µM; actives 77% (n = 2,400); in the data active means inhibition above about 22%;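 further: CHO-Ga16 host cells stimulated with ATP at an EC80 level; 0% = agonist EC80 plus vehicle and 100% = vehicle without agonist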
TAAR1 antag conf: human TAAR1 antagonism, confirmed; shares compounds with TAAR1 antagonist; TAAR1-expressing cells, fluorescence antagonist read-out; inhibition, % at 3 µM; actives 40% (n = 2,400); AID 651785; in the data active means inhibition above about 49%;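 further: CHO-Ga16 host cells challenged with agonist PEA near its EC80; 0% = agonist at EC80 plus vehicle and 100% = vehicle with no agonist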
Ga16 nonsel ag: nonselective Ga16 agonism, counter-screen; shares compounds with TAAR1 antagonist; Ga16-expressing cells, calcium fluorescence, agonist counterscreen; activation, % at 3 µM; actives 18% (n = 2,400); AID 651953; in the data active means activation above about 12%;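 further: 0% = vehicle wells and 100% = saturating stimulus response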
TAAR1 ag counter: counter-screen for human TAAR1 antagonists: TAAR1 agonists; actives 2% (n = 2,400); hTAAR1 cell line, fluorescence activation, agonist mode; activation, % at 3 µM; AID 651955; shares compounds with TAAR1 antagonist; in the data active means activation above about 37%;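 further: CHO cells stably expressing TAAR1 with calcium dye readout; 0% = DMSO vehicle and 100% = full agonist response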
Numbers without * were called inactive; x = not tested or not shown. This is a sample that favours compounds with a hit; in the whole collection about 4.6% have one here.

SMILES | OX1R antag-1 | GPR7 antag | TAAR1 antagonist | CHO parental Ca | TAAR1 agonist | OX1R antag-2 | TAAR1 nonsel count | TAAR1 antag conf | Ga16 nonsel ag | TAAR1 ag counter
COc1ccc(Br)cc1/C=N/N1CCN(Cc2ccccc2)CC1 | 7 | -19 | -11 | -8 | 13 | -35 | x | x | x | x
COc1ccc(S(=O)(=O)Cc2ccc(C(=O)N3CCN(c4ccc(Cl)cc4)CC3)o2)cc1 | 13 | 11 | 72* | 41* | 5 | 10 | 33* | 36 | 9 | 7
COc1ccc(-c2cc(-c3nnc(COC(=O)C4CC4C)o3)c3ccccc3n2)cc1OC (centres undefined) | 20 | -9 | 65* | -16 | 11 | -25 | 21 | 41 | 5 | 1
CCOC(=O)CSc1nc(-c2ccccc2)nc2ccc(F)cc12 | 1 | -2 | -22 | -13 | 4 | -7 | x | x | x | x
COc1ccc(/C=N/NC(=O)c2ccc(COc3cccc4cccnc34)cc2)cc1O | 23 | -17 | 63* | -16 | 8 | -27 | 26* | 44 | 10 | 12
Cc1ccc(-n2cccc2/C=C2/C(=N)N3C(=NC2=O)SN=C3S(C)(=O)=O)cc1 | 32 | 2 | 26 | -16 | 6 | -26 | x | x | x | x
CCN(CC)C(=O)c1cccc(-c2csc(C(C)(O)c3ccc(OC)cc3)n2)c1 (centres undefined) | x | x | 86* | x | 16 | x | 40* | 60* | 15* | 17
COc1cccc(CN2C(=O)[C@H]3Cc4c([nH]c5ccccc45)C(C)(C)N3C2=O)c1 | 12 | x | 61* | -9 | 17 | -26 | 25* | 42 | 9 | 10
Cc1ccc(C)c(CN2CCCN(C(=O)Cn3ncc4c3-c3ccccc3OC4)C2)c1 | 56* | 13 | 59* | -16 | 6 | 3 | 23* | 46 | 12* | 12
COc1ccc(CCC(=O)NCCS(=O)(=O)N2CCN(c3ccccc3OC)CC2)cc1 | 12 | -8 | 59* | -21 | 17 | -30 | 34* | 52* | 14* | 13
COc1ccc(C2=NOC(Cn3nc(C(=O)NCc4cccs4)cc3-c3ccccc3)C2)cc1 (centres undefined) | 23 | x | 77* | -6 | 16 | -14 | 40* | 51* | 8 | 6
C=CCn1c(=NC(=O)c2cccc(N3C(=O)CCC3=O)c2)sc2cccc(OC)c21 | 46 | -19 | 74* | -11 | 18 | 1 | 27* | 52* | 11 | 10
Cc1ccc(-c2nc(N)nc(N)n2)c(C)c1 | 10 | x | -18 | -4 | 12 | 9 | x | x | x | x
Cc1cc(C)c(S(=O)(=O)N2CCCOC2CNC(=O)C(=O)NCc2ccccn2)c(C)c1 (centres undefined) | 14 | -7 | 2 | -11 | 2 | -20 | x | x | x | x
Cc1ccccc1OCc1nc2ccccc2c(=O)n1/N=C/c1cn[nH]c1-c1ccccc1 | 11 | -5 | 64* | -18 | 12 | -21 | 27* | 56* | 5 | 7
CSc1sccc1/C=C(/C#N)C(=O)c1ccco1 | 5 | -3 | 50* | -5 | 3 | -30 | 33* | 57* | 7 | 10
CCCC1=Nc2cc(C(=O)NCCCN3CCN(C)CC3)ccc2Sc2ccccc21 | 5 | 2 | 0 | -17 | 3 | -18 | x | x | x | x
Cc1ccc(NC(=O)C2CCN(c3ncnc4sc(C)c(C)c34)CC2)cc1S(=O)(=O)N(C)C | 20 | x | 34 | -6 | 7 | -31 | x | x | x | x
COC(=O)CSc1ncnc2scc(-c3ccccc3)c12 | 16 | 3 | -14 | -16 | -2 | -9 | x | x | x | x
CCOc1cc(CNc2ccc(OC)cc2)cc(Br)c1OCC(=O)NC(C)(C)C | 4 | -11 | 5 | -7 | 4 | 9 | x | x | x | x
O=C(NNC(=O)c1ccccc1Cl)c1ccccc1Cl | 4 | -13 | -1 | -16 | 2 | -8 | x | x | x | x
COc1cc(-c2nc3ccc(C)cn3c2NCc2ccccc2)ccc1SC1CCCCC1 | 38 | x | 54* | -22 | 6 | -31 | 25* | 30 | 2 | 0
Cc1cccc(C(=O)Nc2ccc(C(=O)/C=C/c3cccnc3)cc2)c1 | 22 | 15 | 60* | -7 | 18 | -16 | 33* | 54* | 13* | 9
C[C@H](CO)N1C[C@H](C)[C@@H](CN(C)Cc2ccccc2)Oc2c(NC(=O)Cc3ccccc3)cccc2C1=O | 11 | x | 68* | -11 | 22 | -15 | 26* | 44 | 8 | 15
COc1ccc(NC(=O)CSCC(=O)Nc2ccccc2N2CCCC2)cc1 | 19 | x | -1 | -12 | 0 | -26 | x | x | x | x
SMILES | OX1R antag-1 | GPR7 antag | TAAR1 antagonist | CHO parental Ca | TAAR1 agonist | OX1R antag-2 | TAAR1 nonsel count | TAAR1 antag conf | Ga16 nonsel ag | TAAR1 ag counter
COn1c(SCc2ccc(Cl)cc2)nc2ccccc2c1=O | 14 | 1 | 15 | -17 | 5 | -38 | x | x | x | x
CCOC(=O)N1CCC(NC(=O)c2ccc3c(c2)sc2nc(-c4ccccc4)cn23)CC1 | 15 | 5 | 57* | -15 | 17 | -7 | 31* | 35 | 10 | 8
O=C(CCCSc1ccc(Cl)cc1)Nc1cc(S(=O)(=O)N2CCOCC2)ccc1O | 9 | x | 14 | -17 | 11 | 15 | x | x | x | x
Cc1nc2scc(-c3ccccc3)c2c(=O)n1N=C1C=CC(=O)C=C1 | x | 6 | 62* | x | 10 | x | 56* | 54* | 9 | 7
Cc1ccc(C(=O)CCC(=O)N2CCC(C(N)=O)CC2)s1 | 2 | x | 9 | 5 | 11 | 0 | x | x | x | x
CCN(CC)C(=O)c1cccc(-c2csc(C(C)(O)c3cccc(OC)c3)n2)c1 (centres undefined) | x | x | 78* | x | 13 | x | 46* | 59* | 15* | 15
Cc1cc(SCC(N)=O)nc(SCC(=O)c2ccccc2)n1 | 28 | 9 | 4 | -7 | 1 | -16 | x | x | x | x
COc1ccc(-c2cc(C(=O)NCc3ccco3)c3ccccc3n2)cc1 | 33 | -2 | 49* | -21 | 9 | -30 | 19 | 31 | 5 | -1
N#Cc1nc(Cc2ccccc2)oc1NCCCn1ccnc1 | 13 | -4 | 1 | -7 | 5 | -1 | x | x | x | x
CC(=O)Nc1ccc(N=Cc2c(O)c3ccccc3oc2=O)cc1 | x | -3 | 1 | x | -1 | x | x | x | x | x
CCC(C)Nc1nc(-c2cccc(OC)c2O)nc2ccccc12 (centres undefined) | 13 | -22 | 57* | -10 | 18 | -14 | 21 | 36 | 11 | 25
CCN(CC(=O)Nc1c(F)cccc1F)C(=O)c1cc(-c2cccs2)nn1-c1ccccc1 | 16 | x | 72* | -13 | 9 | -13 | 27* | 44 | 10 | 9

High-throughput results deposited in PubChem by The Scripps Research Institute Molecular Screening Center.
